This is an account of results in ChEMBL document CHEMBL1212778, “Small-molecule inhibitors target Escherichia coli amyloid biogenesis and biofilm formation” (2009).

Calls of active or inactive are those of the source. The rule behind the calls is not given here.

The term inhibition denotes the percentage by which the read-out fell short of the control.

In assay [1] the test system is Escherichia coli. The assay can be described thus: Inhibition of CsgF biogenesis in Escherichia coli K-12 at 2.5 mM after […] by polyacrylamide gel-shift assay. It is filed as functional, organism-based. In outline:
(§1)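 MC4100 was grown 48 h at 26 °C on YESCA agar containing compound at 0.1, 1.0 or 2.5 mM final, with a DMSO carrier control (3.6% v/v). Cells were resuspended in PBS to OD600 0.5 and curli were dissociated with HFIP or formic acid. CsgA, CsgB, CsgF and CsgG were detected by SDS-PAGE immunoblot with curli-specific antibodies. MC4100Δcsg served as negative control.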

Assay [2] has as its system Escherichia coli. The assay can be described thus: Inhibition of curli protein biogenesis in Escherichia coli K-12 at 2.5 mM […] by polyacrylamide gel-shift assay. It is filed as functional, organism-based. In outline:
as §1

The subject of assay [3] is Escherichia coli. The assay can be described thus: Inhibition of curli protein biogenesis in uropathogenic Escherichia coli UTI89 at 60 to 250 uM after 48 hrs in YESCA broth medium by polyacrylamide gel-shift assay. The class given is functional, organism-based. In outline:
(§2)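 UTI89 was inoculated from an overnight LB culture into YESCA broth containing compound and shaken at 100 rpm, 28 °C, for 48 h. Cells were pelleted, resuspended in PBS and normalized to OD600 0.5. Curli were dissolved with formic acid and analysed by curli-antibody immunoblot. Samples prepared the same way were also imaged by high-resolution EM.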

The test system of assay [4] is Escherichia coli. The assay can be described thus: Inhibition of CsgG biogenesis in Escherichia coli K-12 at 2.5 mM after […] by polyacrylamide gel-shift assay. It is filed as functional, organism-based. In short, it runs like this:
as §1

For assay [5], the system named is Escherichia coli. The assay can be described thus: Inhibition of curli protein biogenesis in uropathogenic Escherichia coli UTI89 at 60 to 250 uM after 48 hrs by electron microscopy. It is filed as functional, organism-based. In outline:
as §2

In assay [6] the test system is Escherichia coli. The assay can be described thus: Antibacterial activity against Escherichia coli UTI89 at 400 uM after 24 hrs by spectrophotometry. It is filed as functional, organism-based.
Assay [7] concerns the target Major curlin subunit (Escherichia coli (strain K12)) (UniProt P28307). The assay can be described thus: Inhibition of CsgA polymerization in Escherichia coli K-12 at 125 uM after 24 hrs by thioflavin-T amyloid polymerization assay. In outline:
(§3)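 Freshly purified, soluble, unstructured C-terminal His6-CsgA (25 μM) was incubated with 25 μM ThT with or without compound. Fluorescence (excitation 438 nm, emission 495 nm) was followed over time at 60-min intervals. Soluble CsgA was confirmed by SDS-PAGE and anti-CsgA western blot, since polymerized CsgA is SDS-insoluble.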

Assay [8] has the same target. The assay can be described thus: Inhibition of CsgA polymerization in Escherichia coli K-12 at 25 uM after 24 hrs by thioflavin-T amyloid polymerization assay. In outline:
as §3

Assay [9] deals with Escherichia coli. The assay can be described thus: Inhibition of type 1 pili biogenesis in uropathogenic Escherichia coli UTI89 at 5 to 15 uM after 48 hrs by SYTO83 staining-based confocal microscopy. It is filed as functional, organism-based.
The subject of assay [10] is Escherichia coli. The assay can be described thus: Inhibition of type 1 pili biogenesis in uropathogenic Escherichia coli UTI89 at 5 to 15 uM after 48 hrs by congo red staining-based confocal microscopy. The class given is functional, organism-based.
The subject of assay [11] is Escherichia coli. The assay can be described thus: Inhibition of type 1 pili biogenesis in uropathogenic Escherichia coli UTI89 at 5 to 15 uM after 48 hrs by calcofluor staining-based confocal microscopy. The class given is functional, organism-based.
Assay [12] has as its system Escherichia coli. The assay can be described thus: Inhibition of type 1 pili biogenesis in uropathogenic Escherichia coli UTI89 at 25 uM after 48 hrs in YESCA broth medium by […]. The class given is functional, organism-based. In outline:
(§4)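 Pellicle formation was scored visually in a 24-well plate assay. UTI89 was grown in Congo red-containing YESCA broth at 30 °C, with pellicles judged about 48 h after inoculation. DMSO carrier served as control.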

For assay [13], the system named is Escherichia coli. The assay can be described thus: Inhibition of curli protein biogenesis in uropathogenic Escherichia coli UTI89 assessed as inhibition of biofilm formation in PVC wells at 100 uM after 48 hrs in YESCA broth medium by crystal violet staining. The conditions noted are these: UTI89, 48 h. The class given is functional. In outline:
(§5)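 UTI89 was grown 48 h in YESCA broth in PVC microtiter wells with compound. Wells were rinsed, stained with crystal violet and quantified. Percent inhibition is relative to no-compound controls included on each plate. Data are four experiments, with bars as s.d.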

Assay [14] has as its system Escherichia coli. The assay can be described thus: Inhibition of curli protein biogenesis in uropathogenic Escherichia coli UTI89 assessed as complete inhibition of biofilm formation in PVC wells at 200 uM after 48 hrs in YESCA broth medium by crystal violet staining. It is filed as functional, organism-based. In outline:
as §5

The test system of assay [15] is Escherichia coli. The assay can be described thus: Inhibition of curli protein biogenesis in uropathogenic Escherichia coli UTI89 assessed as complete inhibition of biofilm formation in PVC wells at 400 uM after 48 hrs in YESCA broth medium by crystal violet staining. It is filed as functional, organism-based. In short, it runs like this:
as §5

In assay [16] the test system is Escherichia coli. The assay can be described thus: Inhibition of type 1 pili biogenesis in uropathogenic Escherichia coli UTI89 assessed as complete inhibition of biofilm formation in PVC wells at 50 uM after 48 hrs in LB broth medium by crystal violet staining. Conditions: UTI89, 48 h. The class given is functional. In outline: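 UTI89 was grown 48 h in LB broth in PVC microtiter wells with compound; biofilm here is type 1 pili-dependent. Wells were rinsed and stained with crystal violet. Percent inhibition is relative to no-compound controls on each plate, from four experiments.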

The subject of assay [17] is Escherichia coli. The assay can be described thus: Inhibition of curli protein biogenesis in uropathogenic Escherichia coli UTI89 at 60 to 250 uM after 48 hrs in YESCA broth medium by polyacrylamide gel-shift assay.
Assay [18] has as its system Escherichia coli. The assay can be described thus: Inhibition of curli protein biogenesis in Escherichia coli K-12 at 1 mM after […] by polyacrylamide gel-shift assay. The class given is functional, organism-based. In outline:
as §1

Assay [19] deals with Major curlin subunit (Escherichia coli (strain K12)) (UniProt P28307). The assay can be described thus: Inhibition of CsgA polymerization in Escherichia coli K-12 at 10 uM after 24 hrs by thioflavin-T amyloid polymerization assay. In outline:
as §3

In assay [20] the test system is Escherichia coli. The assay can be described thus: Inhibition of […] in uropathogenic Escherichia coli UTI89 at 5 uM after 48 hrs in YESCA broth medium by congo red staining-based […]. It is filed as functional, organism-based. In outline: as §4
Assay [21] has as its system Escherichia coli. The assay can be described thus: Inhibition of curli protein biogenesis in uropathogenic Escherichia coli UTI89 assessed as inhibition of biofilm formation in PVC wells at 50 uM after 48 hrs in YESCA broth medium by crystal violet staining. The class given is functional. Conditions: UTI89, 48 h. In outline:
as §5

The test system of assay [22] is Escherichia coli. The assay can be described thus: Antibacterial activity against uropathogenic Escherichia coli UTI89 infected in C3H/HeN mouse assessed as reduction bacterial load in bladder at 250 uM after 6 hrs post-infection by punctate violet staining relative to control. The class given is functional, Urinary bladder. In short, it runs like this: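 UTI89 was grown under type 1 pili-inducing conditions with or without 250 μM compound, then resuspended in PBS to OD600 0.5. 50 μl (1–2 × 10^7 CFU) was instilled transurethrally into 7–8-week-old female C3H/HeN mice. At 6 hpi, bladders were homogenized and plated for CFU (16 h, 37 °C), or fixed and LacZ-stained to count IBCs. Two-tailed Mann-Whitney test.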

The test system of assay [23] is Escherichia coli. The assay can be described thus: Inhibition of type 1 pili biogenesis in uropathogenic Escherichia coli UTI89 at 500 uM after 48 hrs in YESCA broth medium by congo red staining-based confocal microscopy. The class given is functional, organism-based. The conditions noted are these: in the assay text read “curli-dependent pellicle formation” for “type 1 pili biogenesis”. In short, it runs like this: as §4

The test system of assay [24] is Escherichia coli. The assay can be described thus: Inhibition of curli protein biogenesis in uropathogenic Escherichia coli UTI89 assessed as complete inhibition of biofilm formation in PVC wells at 50 to 400 uM after 48 hrs in YESCA broth medium by crystal violet staining. It is filed as functional, organism-based. In outline:
as §5

Chain of Major curlin subunit (Escherichia coli (strain K12)) (P28307 whole entry): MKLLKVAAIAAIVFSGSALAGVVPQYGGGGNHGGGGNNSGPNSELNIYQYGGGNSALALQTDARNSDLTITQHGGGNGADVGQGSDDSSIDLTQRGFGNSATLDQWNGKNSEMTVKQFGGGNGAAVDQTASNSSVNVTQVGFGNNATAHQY

Consider `O=C(O)[C@@H]1CSc2c(-c3ccc(F)c(F)c3)c(Cc3ccc4ccccc4c3)cc(=O)n21`, for which the inhibition entry with Escherichia coli [1] and with Escherichia coli [4] was “inactive” in each case. Moreover, the inhibition result (in the assay with Escherichia coli [2]; with Escherichia coli [3]; in the assay with Escherichia coli [5]; in [7]; in [8]; with Escherichia coli [9]) was “Active” in each case. The inhibition result in the assay on Escherichia coli [10], in the assay with Escherichia coli [11], with Escherichia coli [12], with Escherichia coli [14], in the assay on Escherichia coli [15] and in the assay with Escherichia coli [17] was “Active” throughout. The outcome in the assay on Escherichia coli [6] was inactive. Further, the inhibition at 100 µM with Escherichia coli [13] worked out at 50%. Further, the inhibition at 50 µM in the assay on Escherichia coli [16] was determined as 92%.
As to `O=C(O)[C@@H]1CSc2c(-c3cccc(C(F)(F)F)c3)c(Cc3cccc4ccccc34)cc(=O)n21`, the inhibition result in the assay on Escherichia coli [1] and with Escherichia coli [4] was “inactive” in each case. Also, the inhibition entry (with Escherichia coli [18]; in the assay with Escherichia coli [3]; in the assay with Escherichia coli [5]; in [7]; in assay [19]; in assay [8]) was “Active” each time. Moreover, the inhibition entry in the assay on Escherichia coli [9], with Escherichia coli [10], in the assay with Escherichia coli [11], in the assay with Escherichia coli [20] and in the assay with Escherichia coli [17] was “Active” each time. Besides, the result in the assay with Escherichia coli [6] was inactive. Moreover, the inhibition at 50 µM came out at 50% in the assay with Escherichia coli [21] and 99% in the assay on Escherichia coli [16]. In addition, the inhibition at 100 µM with Escherichia coli [13] came to 90%. In addition, the “fold change (FC)” value in the assay with Escherichia coli [22] is 10.
Consider `O=C(O)[C@@H]1CSc2c(C3CC3)c(Cc3cccc4ccccc34)cc(=O)n21`, for which the inhibition entry in the assay with Escherichia coli [1], with Escherichia coli [4], with Escherichia coli [5], with Escherichia coli [23] and in the assay on Escherichia coli [24] was “inactive” throughout. Besides, the result in the assay with Escherichia coli [6] was inactive. The inhibition at 50 µM in the assay with Escherichia coli [16] stood at 38%.
For the molecule `O=C(O)[C@@H]1CSc2c(-c3ccc(Br)cc3)c(Cc3cccc4ccccc34)cc(=O)n21`, the inhibition result in the assay with Escherichia coli [1], in the assay on Escherichia coli [2], in the assay on Escherichia coli [4] and with Escherichia coli [20] was “inactive” throughout. The inhibition entry in the assay with Escherichia coli [3], with Escherichia coli [5], in the assay with Escherichia coli [14], in the assay on Escherichia coli [15] and with Escherichia coli [17] was “Active” throughout. For the same molecule, the outcome in the assay on Escherichia coli [6] was inactive. Besides, the inhibition at 100 µM with Escherichia coli [13] came to 50%.
